Bioassay records deposited in PubChem BioAssay by several laboratories.
ABCB6 inh 2 – human ABCB6 transporter inhibition; Q9NP58; K562-ABCB6 porphyrin accumulation, flow cytometry, 1 h; active compounds read low; fluorescence ratio to DMSO, % at 10 µM; 360,000 compounds, 0.19% hits;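 active = fluorescence ratio to DMSO below 75%, the collection mean minus 3 SD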;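 note: signal is porphyrin accumulated inside mitochondria; lower ratio means ABCB6 inhibition with less porphyrin fluorescence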
Target sequence (Q9NP58 whole entry, looked up): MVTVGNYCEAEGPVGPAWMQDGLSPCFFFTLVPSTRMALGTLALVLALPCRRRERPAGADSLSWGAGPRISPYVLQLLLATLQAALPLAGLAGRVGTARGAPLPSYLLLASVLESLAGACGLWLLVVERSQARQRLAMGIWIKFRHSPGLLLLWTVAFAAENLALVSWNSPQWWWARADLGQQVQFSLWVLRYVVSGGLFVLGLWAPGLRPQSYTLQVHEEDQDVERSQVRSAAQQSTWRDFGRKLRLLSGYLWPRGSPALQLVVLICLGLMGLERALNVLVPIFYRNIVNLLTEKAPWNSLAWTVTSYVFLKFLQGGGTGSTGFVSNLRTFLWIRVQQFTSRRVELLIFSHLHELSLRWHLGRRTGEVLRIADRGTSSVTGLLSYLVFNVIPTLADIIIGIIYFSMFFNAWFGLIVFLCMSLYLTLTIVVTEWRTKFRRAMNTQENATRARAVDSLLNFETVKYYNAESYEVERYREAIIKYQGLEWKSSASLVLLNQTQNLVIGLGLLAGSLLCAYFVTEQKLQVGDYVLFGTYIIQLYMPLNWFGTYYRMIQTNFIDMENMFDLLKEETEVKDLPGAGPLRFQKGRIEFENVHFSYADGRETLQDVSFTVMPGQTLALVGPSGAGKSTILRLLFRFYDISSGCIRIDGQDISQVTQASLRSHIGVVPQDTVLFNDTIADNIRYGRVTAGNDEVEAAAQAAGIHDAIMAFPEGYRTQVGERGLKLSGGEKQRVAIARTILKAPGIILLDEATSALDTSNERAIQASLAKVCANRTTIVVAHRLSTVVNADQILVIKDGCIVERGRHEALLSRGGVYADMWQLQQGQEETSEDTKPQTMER
SR-BI DiI-HDL act – SR-BI HDL lipid transfer activation; CHO ldlA[mSR-BI] cells, DiI-HDL uptake fluorescence, 3 h; 100 = double the neutral-control signal; activation, % at 12.5 µM; 320,000 compounds, 0.096% hits;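 active = mean replicate activation of at least 60% and every replicate at or above 60%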
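Assay system: CHO ldlA[mSR-BI] cells, LDL receptor-null, SR-BI overexpressing; medium: Ham's F12 with 0.5% BSA, HEPES 25 mM, pH 7.4; also added: DiI-HDL 10 µg/mL; timing: 3 h uptake period with compound, 37 °C; signal: DiI fluorescence, bottom read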
FXN GAA850 act – frataxin GAA850 promoter activation. HEK293 lucGAA850 FXN promoter luciferase reporter, 24 h; percent of 10 µM SAHA response. activation, % at 6 µM. 360,000 compounds, 0.56% hits. AID 540364;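 active = activation above the average of all compounds screened plus 3 SD, cutoff fixed separately per campaign, cut at about 7.5% in these data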
HIF activator – HIF pathway transcriptional activation; U2OS HRE-luciferase reporter, luminescence; normalized: DMSO 0%, desferrioxamine 100%; activation, % at 7.5 µM (by protocol); 300,000 compounds, 0.32% hits; AID 1910;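 active = mean activation of at least 10% of the iron chelator positive control signal, with at least half of replicates also reaching 10%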
SR-BI HDL uptake – blocks mouse SR-BI lipid uptake from DiI-HDL; inhibition, % at 12.5 µM; AID 488896; Q61009; 320,000 compounds, 0.96% hits; ldlA[mSR-BI] CHO cells, DiI-HDL uptake fluorescence, 3 h;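 active = mean replicate inhibition of at least 70% and a set share of replicates each scoring 70 or more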
AHR activator – activators of human aryl hydrocarbon receptor; 320,000 compounds, 2.5% hits; activation, % at 5 µM; P35869; AHR-responsive luciferase reporter cells, luminescence; in the data active = activation above about 47%
Large screens that a line does not name were inactive. In the library only some 3.9% were active in any assay of this set; here they are far more common.

CC(C)c1nc2oc3c(NCCO)ncnc3c2c2c1COC(C)(C)C2	SR-BI DiI-HDL act 239.0
COc1ccc(OC)c(NC(=O)c2cc(-c3ccc(C)cc3O)n[nH]2)c1	none
O=C(O)c1cccc(Nc2nc(-c3ccc([N+](=O)[O-])cc3)nc3ccccc23)c1	none (no result: AHR activator)
COc1ccc2nc(/N=C\N(C)C)sc2c1	none
CC(C)(C)NC(=O)c1cc(-c2ccc3c(c2)OCO3)nc2ccccc12	AHR activator 69.8
COc1cc2cc(-c3ccc(O)cc3O)nc(C)c2cc1OC	AHR activator 48
CCN(CC)c1ccc(/C=N/NC(=O)c2cccc(S(=O)(=O)N3CCOCC3)c2)c(O)c1	HIF activator 102, SR-BI HDL uptake 114
O=C(OCc1ccc([N+](=O)[O-])cc1)c1cc([N+](=O)[O-])ccc1N1CCOCC1	none
Cn1cc(C(=O)N/N=C/C2=C(N3CCOCC3)C(=C/c3ccc([N+](=O)[O-])cc3)/CC2)ccc1=O	none (no result: SR-BI DiI-HDL act, SR-BI HDL uptake)
N#CC(C(=O)c1ccccc1Cl)=C1SCCCS1	none
Cc1ccc(NC2=CC(=O)C(=O)c3ccccc32)c(C)c1	none (no result: HIF activator)
Nc1ccc(-c2nc3c(Cl)c(N)ccc3[nH]2)cc1	AHR activator 59.9
COc1ccc(C(=O)Nc2ccc(C)c(S(=O)(=O)N3CCCCCC3)c2)cc1	SR-BI HDL uptake 80.5
COc1ccc(-c2nn(-c3ccccc3)cc2/C=N/NC(=O)c2cccc(S(=O)(=O)Nc3ccccc3Cl)c2)cc1	SR-BI HDL uptake 80
Fc1ccc(-c2csc(/C=C/c3ccc4c(c3)OCO4)n2)cc1	AHR activator 82.0
CC(=O)Nc1ccc(S(=O)(=O)Nc2nc3ccccc3nc2N2CCCC2)cc1	none
COc1ccccc1OCc1nc(C#N)c(N2CCCC2)o1	AHR activator 64.5
COc1cccc(NC(=O)c2cc(-c3ccc(C)o3)nc3ccccc23)c1	SR-BI HDL uptake 77
O=C(N/N=C/c1cc2c(cc1[N+](=O)[O-])OCO2)c1cccnc1	AHR activator 51
COc1cc2c(cc1NC(=O)/C=C/c1ccccc1)oc1ccccc12	SR-BI HDL uptake 80
O=S(=O)(/N=S1/CC=CCN1S(=O)(=O)c1ccccc1)c1ccccc1 (configuration not stated)	none
CCOc1cc(C(=O)N/N=C\c2cn(CC)nc2C)cc(OCC)c1OCC	SR-BI HDL uptake 81
COC(=O)c1[nH]c2c(c1C)C(=O)CC(c1ccccc1)C2 (configuration not stated)	none
CC(Oc1cccnc1[N+](=O)[O-])C(=O)Nc1ccc(Cl)cn1 (configuration not stated)	AHR activator 56 (no result: HIF activator)
Cc1ccc(C)c(NC(=O)NCc2ccccn2)c1	none
O=C(/C(=C/O)N=Nc1ccc(Cl)cc1)c1ccncc1	AHR activator 72.7
CN1C(C)(C)CCCC1(C)C	none (no result: HIF activator)
COc1ccccc1Nc1cc(C)nc2c(C)cccc12	none (no result: SR-BI DiI-HDL act, HIF activator, SR-BI HDL uptake, AHR activator)
O=C(Cc1n[nH]c(=O)c2ccccc12)OCc1c(Cl)cccc1Cl	none
Cc1ccc(OCC(=O)Nc2ccc(C)c(S(=O)(=O)N3CCCCCC3)c2)c([N+](=O)[O-])n1	SR-BI HDL uptake 73.5
O=C(c1ccc2nc(Cc3ccccc3F)oc2c1)N1CCCC1	none
CC(=O)OC[C@H]1O[C@@H](n2ccc(=O)[nH]c2=S)C(OC(C)=O)C1OC(C)=O (some centres not stated)	none
COc1ccc(CCNc2nc(-c3sc(C)nc3C)cs2)cc1OC	AHR activator 52.4
COc1ccc2c(c1)cc(C)c1nnc(SCC(=O)N(C)c3nc(-c4ccccc4)cs3)n12	none
CCOC(=O)c1c(C)[nH]c(C)c1S(=O)(=O)N(C)CC(=O)Nc1cc(C)ccc1OC	AHR activator 55 (no result: HIF activator)
COc1ccc(-c2nc3ccc(Cl)cn3c2NC2CCCCC2)cc1SC1CCCCC1	none (no result: HIF activator)
O=C(CCn1nc(-c2ccc(Cl)cc2)ccc1=O)NCCCN1CCCCCC1	SR-BI HDL uptake 73.4
CCc1c(C)c(C#N)c2[nH]c3ccccc3n2c1=S	AHR activator 58.7
CCOC(=O)N/N=C/c1ccc(OCCSc2ccc(Cl)cc2)c(OCC)c1	SR-BI HDL uptake 74.4
COC(=O)Cc1ccc(NC(=S)NC(C)(C)C)cc1	HIF activator 25.2
Cc1c(N2C(=O)C(C)SC23C(=O)Nc2ccccc23)c(=O)n(-c2ccccc2)n1C (configuration not stated)	none
COc1cc(/C=C2\SC(=S)N(N3CCOCC3)C2=O)cc(OC)c1OC	none
Cc1ccc([N+](=O)[O-])cc1N=Nc1c(-c2ccc([N+](=O)[O-])cc2)[nH]n(C(N)=S)c1=O	SR-BI HDL uptake 80.3 (no result: AHR activator)
COc1ccccc1-c1cc(C(F)(F)F)nc(S(=O)(=O)CCCC(=O)Nc2cc(C)on2)n1	none
O=C(Nc1ccc(F)cc1)c1ccc(=O)[nH]n1	none
CCCOc1ccccc1NC(=O)CC1Nc2ccccc2NC1=O (configuration not stated)	AHR activator 49
CCCNC(=S)Nc1cc2oc3ccccc3c2cc1OC	SR-BI HDL uptake 88.9, AHR activator 52.6
COc1ccc(CC(=O)NCc2n[nH]c(=S)n2-c2ccccc2)cc1	none
CCC1=NN(C(=O)c2ccc(Br)cc2)C(O)(c2ccccc2)C1 (configuration not stated)	SR-BI HDL uptake 79.5
COc1ccc(OC)c(C(=O)Nc2ccc3[nH]ccc3c2)c1	AHR activator 49.7
CCCCN1CCc2c1nc1ccc(Br)cc1c2N	AHR activator 76.3
O=C(O)Cc1sc(Nc2cccc3ccccc23)nc1-c1ccccc1	AHR activator 61.0 (no result: HIF activator)
CCc1ccc2oc(-c3cc(N)ccc3O)nc2c1	AHR activator 73.5
COc1cccc(NC(=O)C/C(C)=N/NC(=O)c2ccccc2Cl)c1	none
Cc1cc(Br)ccc1SCC(=O)OCC(=O)c1c(N)n(C)c(=O)n(C)c1=O	none (no result: SR-BI DiI-HDL act, SR-BI HDL uptake)
Cn1cccc1/C=N\NC(=O)C1COc2ccc(C(C)(C)C)cc2O1 (configuration not stated)	none
O=S(=O)(c1cccc2nsnc12)N1CCCC1	none
On1onc2c3cc(-c4ccccc4)nc3ccc21	none (no result: HIF activator)
Cc1ccc(C(=O)N/C(=C\c2ccc([N+](=O)[O-])cc2)C(=O)NCCc2ccccc2)cc1	ABCB6 inh 2 71.0
O=C1COc2ccc(C(=O)COC(=O)c3ccco3)cc2N1	none (no result: SR-BI DiI-HDL act, SR-BI HDL uptake)
Fc1ccc(NC(=S)NNc2ncc(C(F)(F)F)cc2Cl)c(F)c1	none
Cc1cccc(C(=O)N=c2c(C#N)cc3c(=O)n4cccc(C)c4nc3n2Cc2ccco2)c1	none
CCn1cnc2cc(NCc3ccncc3)ccc21	none (no result: HIF activator)
Cc1c(NS(=O)(=O)c2ccc(NCC3CCCO3)c([N+](=O)[O-])c2)c(=O)n(-c2ccccc2)n1C (configuration not stated)	none (no result: SR-BI DiI-HDL act, SR-BI HDL uptake)
